ChEMBL document CHEMBL2093137, “WHO-TDR NTD Screening”
≈ marks a conversion by molar mass, not a printed value.

Legend:
[1] = WHO-TDR: Cytotoxicity; format: toxicity, cell-based; details: human, MRC5 cells
Plasmodium falciparum K1 = test: WHO-TDR: Malaria; format: functional, organism-based, Homo sapiens; details: Erythrocyte
In short: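 Antiplasmodial potency, expressed as IC50, was measured in a whole-organism assay on intra-erythrocytic Plasmodium falciparum K1 in human red blood cells. The screened library held 10,000 diverse compounds from Life Chemicals.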

Trypanosoma cruzi = test: WHO-TDR: Chagas disease; format: functional, organism-based, Homo sapiens; details: MRC5
In short: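 Whole-organism screen of a 10,000-compound diverse library from Life Chemicals, filtered for drug-likeness and reactive groups, against intracellular amastigotes of Trypanosoma cruzi Tulahuen CL2 beta-galactosidase strain grown in MRC-5SV2 human lung fibroblast host cells. The assay followed previously published standard procedures, with a reference drug as positive control. Antiparasitic potency is reported as IC50.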

[2] = test system: Trypanosoma brucei brucei; test: WHO-TDR: Human African Trypanosomiasis (HAT); format: functional, organism-based; details: Squib-427
In short: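 Antiparasitic potency is reported as IC50. The screen covered 10,000 compounds from a diverse Life Chemicals library, filtered for drug-likeness and reactive groups, tested on whole bloodstream-form Trypanosoma brucei of the Squib 427 strain.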

Leishmania infantum = test: WHO-TDR: Leishmaniasis; format: functional, organism-based, Mus musculus; details: Macrophage
In short: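 Antiparasitic potency, reported as IC50, was measured against intracellular Leishmania infantum amastigotes. The parasite strain was MHOM/MA(BE)/67, and murine peritoneal macrophages served as host cells for the screen of a 10,000-compound diverse library from Life Chemicals.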

Schistosoma mansoni = test: WHO-TDR: Schistosomiasis; format: functional; set-up: concentration or dose not given beside the values
In short: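 A diverse library of 10,000 compounds from Life Chemicals, filtered for drug-likeness and reactive groups, was screened against whole larval and/or adult Schistosoma mansoni worms of the Puerto Rican strain. Previously published standard procedures were followed, with a reference drug as positive control. Activity is given as percent inhibition and as IC50.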

Onchocerca lienalis = test: (§1) WHO-TDR: Onchocerciasis; format: functional; set-up: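 at 12.5 µM on microfilariae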
In short: (§2)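 A diverse library of 10,000 compounds from Life Chemicals, filtered for drug-likeness and reactive groups, was screened against whole microfilariae of Onchocerca ochengi or Onchocerca lienalis. These animal pathogens served as stand-ins for the human parasite. Activity is given as percent inhibition and as IC50.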

Brugia malayi [3] = test: (§3) WHO-TDR: Lymphatic Filariasis; format: functional; set-up: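 tested at 10 µM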
In short: (§4)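 A diverse library of 10,000 compounds from Life Chemicals was screened against Brugia malayi microfilariae in a whole-organism assay. The library had been filtered for drug-likeness and reactive groups. Activity is given as percent inhibition and as IC50.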

Brugia malayi [4] = test: as §3; format: functional; set-up: concentration or dose not given beside the values; in short: as §4; remark: listed apart in the source
Brugia malayi [5] = test: as §3; format: functional, organism-based; in short: as §4
Onchocerca ochengi = test: as §1; format: functional; set-up: concentration or dose not given beside the values; in short: as §2;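 further: at 12.5 µM on microfilariae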

Structure (SMILES)	IC50 [1]	IC50 (Plasmodium falciparum K1)	IC50 (Trypanosoma cruzi)	IC50 [2]	IC50 (Leishmania infantum)	% Inhibition (Schistosoma mansoni)	% Inhibition (Onchocerca lienalis)	% Inhibition (Brugia malayi [3])	% Inhibition (Brugia malayi [4])	IC50 (Brugia malayi [5])	% Inhibition (Onchocerca ochengi)
c1ccc2c(CCNc3[nH]cnc4ncnc3-4)c[nH]c2c1	1.91 µg/mL (≈ 6.87 µM)	> 8.35 µg/mL	0.588 µg/mL (≈ 2.11 µM)	> 8.35 µg/mL	> 8.35 µg/mL	0%	13.4%	0%	0%	–	–
CN1CCc2c(OCC(=O)N3N=C(c4cccs4)CC3c3ccc(F)cc3)cccc2C1=O (configuration not stated)	> 13.9 µg/mL	7.38 µg/mL (≈ 15.9 µM)	2.3 µg/mL (≈ 4.96 µM)	4.45 µg/mL (≈ 9.6 µM)	0.947 µg/mL (≈ 2.04 µM)	0%	0%	90%	0%	–	–
COc1ccc2nc(N(CCCN(C)C)C(=O)CCCSc3ccccc3)sc2c1	4.06 µg/mL (≈ 9.16 µM)	3.35 µg/mL (≈ 7.55 µM)	2.53 µg/mL (≈ 5.71 µM)	0.455 µg/mL (≈ 1.03 µM)	4.66 µg/mL (≈ 10.5 µM)	0%	12.34%	0%	0%	–	–
CCCC(=O)Nc1nnc(-c2ccc(C)cc2)s1	> 7.84 µg/mL	> 7.84 µg/mL	> 7.84 µg/mL	> 7.84 µg/mL	> 7.84 µg/mL	0%	0%	0%	100%	–	–
CCOC(=O)c1c(NC(=O)c2cccc(C(F)(F)F)c2)sc2c1CCN(C)C2	> 13.5 µg/mL	> 13.5 µg/mL	4.8 µg/mL (≈ 11.6 µM)	0.341 µg/mL (≈ 0.826 µM)	4.84 µg/mL (≈ 11.7 µM)	0%	0%	33.33%	0%	–	–
CCOC(=O)c1c(NC(=O)c2sc3ccccc3c2Cl)sc2c1CCN(C)C2	3.6 µg/mL (≈ 8.29 µM)	> 14.1 µg/mL	0.568 µg/mL (≈ 1.31 µM)	1.95 µg/mL (≈ 4.49 µM)	4.58 µg/mL (≈ 10.5 µM)	0%	0%	33.33%	33.33%	–	–
CCC(=O)c1c(NC(=O)c2ccc(C)cc2)sc2c1CCN(CC)C2	> 11.8 µg/mL	1.87 µg/mL (≈ 5.24 µM)	0.479 µg/mL (≈ 1.34 µM)	0.321 µg/mL (≈ 0.9 µM)	2.32 µg/mL (≈ 6.51 µM)	0%	0%	33.33%	33.33%	–	–
CC(C)N1CCc2c(sc(NC(=O)COc3ccc(Cl)cc3Cl)c2C(N)=O)C1	3.18 µg/mL (≈ 7.19 µM)	3.35 µg/mL (≈ 7.57 µM)	0.595 µg/mL (≈ 1.35 µM)	4.6 µg/mL (≈ 10.4 µM)	0.465 µg/mL (≈ 1.05 µM)	0%	20%	33.33%	0%	–	–
CC(C)N1CCc2c(sc(NC(=O)c3sc4ccccc4c3Cl)c2C(N)=O)C1	4.25 µg/mL (≈ 9.8 µM)	> 14.1 µg/mL	0.552 µg/mL (≈ 1.27 µM)	2.02 µg/mL (≈ 4.65 µM)	0.457 µg/mL (≈ 1.05 µM)	0%	0%	33.33%	0%	–	–
CCN1CCc2c(sc(NC(=O)c3ccccc3)c2-c2nc3ccccc3s2)C1	3.75 µg/mL (≈ 8.94 µM)	2.17 µg/mL (≈ 5.17 µM)	0.514 µg/mL (≈ 1.23 µM)	1.22 µg/mL (≈ 2.91 µM)	4.43 µg/mL (≈ 10.6 µM)	25%	0%	0%	0%	–	–
CC(C)(C)c1ccc(-c2csc(NC(=O)c3ccc4ncsc4c3)n2)cc1	7.77 µg/mL (≈ 19.7 µM)	2.77 µg/mL (≈ 7.04 µM)	0.891 µg/mL (≈ 2.26 µM)	3.46 µg/mL (≈ 8.8 µM)	4.24 µg/mL (≈ 10.8 µM)	0%	33.3%	50%	0%	–	–
CN1CCc2c(sc(NC(=O)C3COc4ccccc4O3)c2-c2nc3ccccc3s2)C1 (configuration not stated)	5.39 µg/mL (≈ 11.6 µM)	3.38 µg/mL (≈ 7.29 µM)	2.48 µg/mL (≈ 5.35 µM)	0.48 µg/mL (≈ 1.04 µM)	4.86 µg/mL (≈ 10.5 µM)	0%	0%	33.33%	66.67%	–	–
COc1cccc2c1CCN(Cc1ccc(Cl)cc1)C2=O	> 9.05 µg/mL	> 9.05 µg/mL	2.48 µg/mL (≈ 8.23 µM)	> 9.05 µg/mL	> 9.05 µg/mL	0%	40%	100%	–	3.54 µM	–
O=C(Nc1nc2c(F)cc(F)cc2s1)c1nc2ccccc2s1	> 10.4 µg/mL	> 10.4 µg/mL	> 10.4 µg/mL	> 11.1 µg/mL	> 10.4 µg/mL	0%	–	100%	50%	3.27 µM	–
Cc1c(Cl)ccc2sc(NC(=O)c3ccc(S(=O)(=O)N4CC(C)CC(C)C4)cc3)nc12 (configuration not stated)	> 14.3 µg/mL	> 14.3 µg/mL	> 14.3 µg/mL	> 15.3 µg/mL	4.64 µg/mL (≈ 9.71 µM)	0%	–	100%	80%	1.07 µM	–
O=C(Nc1nc2c(Cl)ccc(Cl)c2s1)C1=COCCO1	> 9.93 µg/mL	> 9.93 µg/mL	> 9.93 µg/mL	> 10.6 µg/mL	> 9.93 µg/mL	0%	–	100%	25%	3.97 µM	–
Cc1cc(C)c2sc(NC(=O)c3nc4ccccc4s3)nc2c1	> 10.2 µg/mL	> 10.2 µg/mL	> 10.2 µg/mL	> 10.9 µg/mL	> 10.2 µg/mL	0%	–	100%	25%	2.5 µM	–
COc1cccc(C(=O)Nc2nnc(-c3ccc4c(c3)CCCC4)o2)c1	> 10.5 µg/mL	> 10.5 µg/mL	> 10.5 µg/mL	> 11.2 µg/mL	3.31 µg/mL (≈ 9.49 µM)	25%	–	100%	50%	2.18 µM	–
O=C(Nc1nnc(-c2ccc3c(c2)CCCC3)o1)c1cc(Cl)sc1Cl	> 11.8 µg/mL	> 11.8 µg/mL	3.88 µg/mL (≈ 9.83 µM)	3.79 µg/mL (≈ 9.63 µM)	6.13 µg/mL (≈ 15.5 µM)	0%	–	100%	50%	4.49 µM	–
CCCCc1ccc(NC(=O)CSc2cn(CC)c3ccccc23)cc1	> 11 µg/mL	> 11 µg/mL	2.93 µg/mL (≈ 7.99 µM)	3.56 µg/mL (≈ 9.71 µM)	> 11 µg/mL	0%	–	100%	0%	3.54 µM	–
COc1cccc2sc(Nc3nc4c(s3)CCCC4)nc12	> 9.52 µg/mL	> 9.52 µg/mL	> 9.52 µg/mL	3.81 µg/mL (≈ 12 µM)	> 9.52 µg/mL	0%	–	100%	50%	3.44 µM	–
COc1cccc2sc(Nc3sc4c(c3C(N)=O)CCCC4)nc12	3.58 µg/mL (≈ 9.95 µM)	4.55 µg/mL (≈ 12.7 µM)	3 µg/mL (≈ 8.35 µM)	0.947 µg/mL (≈ 2.63 µM)	4.55 µg/mL (≈ 12.7 µM)	12.5%	–	100%	50%	4.51 µM	–
N#Cc1cnc2c(F)cccc2c1Nc1ccc(Br)cc1	> 11.4 µg/mL	> 11.4 µg/mL	> 11.4 µg/mL	> 11.4 µg/mL	> 11.4 µg/mL	0%	–	0%	0%	–	100%
Cc1cc(NC(=O)C2CCCN(S(=O)(=O)c3ccccc3)C2)on1 (configuration not stated)	> 10.5 µg/mL	> 10.5 µg/mL	> 10.5 µg/mL	> 10.5 µg/mL	0.339 µg/mL (≈ 0.97 µM)	41.7%	–	0%	0%	–	0%
Cc1ccc(-n2ccnc2N2CCN(C(=O)c3ccccc3SC(F)F)CC2)cc1	13.9 µg/mL (≈ 32.6 µM)	3.65 µg/mL (≈ 8.53 µM)	0.531 µg/mL (≈ 1.24 µM)	4.57 µg/mL (≈ 10.7 µM)	> 13.9 µg/mL	58.3%	–	0%	0%	–	100%
O=C(C1CCCC1)N1CCc2ccc(NS(=O)(=O)c3ccc4c(c3)OCCO4)cc21	> 12.9 µg/mL	> 12.9 µg/mL	> 12.9 µg/mL	> 12.9 µg/mL	0.416 µg/mL (≈ 0.971 µM)	0%	–	0%	0%	–	0%
O=C(C1CC1)N1CCc2ccc(NS(=O)(=O)c3ccc4c(c3)CCCC4)cc21	1.28 µg/mL (≈ 3.24 µM)	> 11.9 µg/mL	0.829 µg/mL (≈ 2.09 µM)	3.85 µg/mL (≈ 9.71 µM)	> 11.9 µg/mL	0%	–	0%	0%	–	0%
COc1ccc(CC(=O)NCCS(=O)(=O)N2CCN(c3ncccn3)CC2)cc1OC	> 13.5 µg/mL	> 13.5 µg/mL	> 13.5 µg/mL	> 13.5 µg/mL	0.437 µg/mL (≈ 0.972 µM)	33.3%	–	0%	0%	–	0%
